What was measured:
[1] = test system: human neutrophils, monocytes and lymphocytes; format: cell-based
[2] = test system: lung cell populations of TDM-challenged C57BL/6 mice; assay: In vivo cellular specificity of cFLFLFK-PEG12-Cy3 in TDM-challenged mouse lung; conditions: 50 µg i.v., 4 h circulation, 5 days after TDM; flow cytometry, n=3
In short: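 Female C57BL/6 mice (8 weeks, 18–20 g) received 100 µg TDM i.v. Five days later they got 50 µg Cy3-labelled test compound i.v. (n=3) or PBS (n=2). Lungs were digested 4 h later, and cells (2×10^6/mL in HBSS+) were live/dead stained 30 min on ice. They were blocked 30 min (40% mouse serum), plated at 1×10^6/well and mAb-stained. Flow cytometry acquired 100,000 live events. Gated populations were CD11b+Ly6G+, CD3+, CD11c+CD11b-, CD11b+CD11c+, CD11b+CD11c- and marker-negative. Each population's share of total Cy3 signal was pooled across mice.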

[3] = test system: C57BL/6 mouse lung; assay: TDM-induced lung granulomatous inflammation in mice; format: in vivo
In short: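 TDM was given via tail vein as an oil-in-water emulsion (100 µL, 100 µg), or vehicle alone. Day-5 lungs were H&E-stained for light microscopy (histology mice 6 weeks old). Flow cytometry used five TDM-treated mice (female, 8 weeks) with live/dead staining and mAb gating: CD11b+Ly6G+ neutrophils, CD3+ lymphocytes, CD11c+CD11b- alveolar macrophages, CD11b+CD11c+ macrophages/dendritic cells, CD11b+CD11c- monocytes/immature macrophages. Values are percentages of all living cells.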

[4] = five TDM-administered mice, day 5

Substance | Cy3 MFI on neutrophils compared with monocytes and lymphocytes [1] | Dose dependence of binding to neutrophils, monocytes and lymphocytes [1] | Targeting of lymphocytes and other (antibody-negative) cells in the lung [2] | Lung histology (H&E) ([3]; 100 µg TDM i.v., day 5, versus vehicle emulsion) | Change in lung frequency of CD3+ lymphocytes ([3]; 100 µg TDM i.v., day 5, flow cytometry) | Frequency increase of lung neutrophils compared to vehicle-injected mice ([3]; 100 µg TDM i.v., day 5, flow cytometry, data not shown) | Percentage of alveolar macrophages relative to all living lung cells [3, 4] | Percentage of immature macrophages/monocytes relative to all living lung cells [3, 4] | Percentage of lymphocytes relative to all living lung cells [3, 4] | Percentage of macrophages/dendritic cells relative to all living lung cells [3, 4] | Percentage of neutrophils relative to all living lung cells [3, 4]
cFLFLFK-PEG12-Cy3 | significantly higher | Dose-dependent binding was observed on all cell types | not targeted |  |  |  |  |  |  |  | 
trehalose dimycolate [TDM] |  |  |  | patchy regions of granulomatous inflammation were observed | unchanged | 9.1% ± 6.4% | 6.3% ± 1.7% | 20.1% ± 3.1% | 10.7% ± 2.5% | 17.7% ± 7.7% | 9.2% ± 3.7%

Source: paper PMC6014630 (Tuberculosis (Edinburgh, Scotland), 2018)
